Assay results as given in ChEMBL document CHEMBL6083194, “Discovery and evaluation of 3-(2-isocyanobenzyl)-1H-indole derivatives as potential quorum sensing inhibitors for the control of Pseudomonas aeruginosa infections in vitro” (RSC Med Chem, 2024).
Converted amounts (≈) assume the structure as drawn. The source made the active and inactive calls. No cut-off for these calls is given here.

Key:
[1] = Inhibition of quorum sensing system in Pseudomonas aeruginosa PAO1
Procedure, shortened: (§1)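 Plate screen. CV026 grown overnight in LB with 50 μg ml−1 kanamycin; 15 μl seeded into 15 ml LB agar (1.0% agarose) containing 20 μM C4-HSL. PAO1 plates run in parallel. Test colonies inoculated by toothpick, incubated overnight at 37 °C. Ring of colourless viable cells around the colony scored as inhibition.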

[2] = Inhibition of quorum sensing system in Chromobacterium violaceum CV026; procedure, shortened: as §1
Pseudomonas aeruginosa [3] = test: Inhibition of biofilm formation in Pseudomonas aeruginosa PAO1 incubated for 24 hrs crystal violet staining based SEM assay; format: functional, organism-based
Pseudomonas aeruginosa [4] = test: Inhibition of biofilm formation in Pseudomonas aeruginosa PAO1 at 1/2 times MIC incubated for 24 hrs crystal violet staining based SEM assay; format: functional
Pseudomonas aeruginosa [5] = test: Inhibition of pyocyanin production in Pseudomonas aeruginosa PAO1 at 1/2 time MIC incubated for 18 hrs; format: functional
Procedure, shortened: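 Overnight PAO1 in LB diluted to OD600 = 0.05, subcultured 5–7 h to mid-log, rediluted to OD600 = 0.05. 5 mL with compound grown 18 h at 37 °C, 200 rpm. Supernatant extracted with 3 mL chloroform, back-extracted into 0.2 M HCl, absorbance at 520 nm.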

Pseudomonas aeruginosa [6] = test: Inhibition of rhamnolipid production in Pseudomonas aeruginosa PAO1 at 1/2 to 1/4 times MIC by orcinol method; format: functional, organism-based
Procedure, shortened: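 Overnight PAO1 diluted 1:100 into LB with compound, 37 °C, 180 rpm; DMSO control. Supernatant (100 μL) mixed with 900 μL 0.19% orcinol in 53% H2SO4, heated 30 min at 80 °C, cooled, read at 421 nm.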

Pseudomonas aeruginosa [7] = test: Antibacterial activity against Pseudomonas aeruginosa PAO1 by serial dilution method; format: functional
Procedure, shortened: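 PAO1 in LB, 37 °C. MIC by CLSI 2-fold serial dilution in Mueller–Hinton broth, inoculum 1–5 × 10^5 CFU mL−1, DMSO stocks. Growth curves: overnight culture diluted to OD600 = 0.05, subcultured to mid-log, rediluted to OD600 = 0.05, 3 mL with compound; OD620 read at 1, 3, 5, 7, 9, 11 and 24 h at 37 °C; DMSO negative control.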

Pseudomonas aeruginosa [8] = test: Inhibition of biofilm formation in Pseudomonas aeruginosa PAO1 at 1/4 times MIC incubated for 24 hrs crystal violet staining based SEM assay; format: functional

Structure (SMILES)	inhibition [1]	inhibition [2]	MIC (Pseudomonas aeruginosa [7]) [µg/mL]	inhibition (Pseudomonas aeruginosa [3])	inhibition (INH) (Pseudomonas aeruginosa [4]) [%]	inhibition (Pseudomonas aeruginosa [5])	inhibition (Pseudomonas aeruginosa [6])	inhibition (INH) (Pseudomonas aeruginosa [5]) [%]	inhibition (INH) (Pseudomonas aeruginosa [8]) [%]
N#Cc1ccc(Br)cc1Cc1c[nH]c2ccccc12	Active	Active	–	Dose-dependent-effect	21	Active	–	–	–
CC(C)(C)OC(=O)n1c(-c2ccccc2)c(Cc2ccccc2C#N)c2ccccc21	–	–	–	Dose-dependent-effect	–	Active; Showed Higher Activity Than Positive Control Rsv	–	–	–
N#Cc1ccc(F)cc1Cc1c[nH]c2ccccc12	Active; Strong Inhibition Observed	Active	12 (≈ 47.9 µM)	Dose-dependent-effect	19	Active; Showed Higher Activity Than Positive Control Rsv	Active	–	–
Cn1cc(Cc2ccccc2C#N)c2ccccc21	–	–	–	Dose-dependent-effect	–	Active	–	–	–
N#Cc1ccccc1Cc1c[nH]c2cccc(F)c12	–	–	–	Dose-dependent-effect	35	Active	–	–	–
N#Cc1ccccc1Cc1c[nH]c2ccc(Cl)cc12	Active	Active; Showed Higher Activity	–	Dose-dependent-effect	11	Active	–	–	–
N#Cc1ccc(Cl)cc1Cc1c[nH]c2ccccc12	Active	–	–	Dose-dependent-effect	56	Active	–	–	–
CCOC(=O)C(C#N)Cc1c[nH]c2ccccc12 (configuration not stated)	Active; Strong Inhibition Observed	–	–	Dose-dependent-effect	–	Active	–	–	–
N#Cc1cc(F)ccc1Cc1c[nH]c2ccccc12	Active; Strong Inhibition Observed	Active; Showed Higher Activity	48 (≈ 192 µM)	Dose-dependent-effect	19	Active; Showed Higher Activity Than Positive Control Rsv	Active	–	–
N#Cc1c(Cl)cccc1Cc1c[nH]c2ccccc12	Active; Strong Inhibition Observed	Active	–	Dose-dependent-effect	1	Active	–	–	–
CCc1ccccc1C#N	–	Active; Showed Higher Activity	–	Dose-dependent-effect	–	Active	–	–	12
CCOC(=O)C(C#N)c1c[nH]c2ccccc12 (configuration not stated)	–	Active	–	Dose-dependent-effect	–	Active	–	–	–
N#CCCc1c[nH]c2ccccc12	Active; Strong Inhibition Observed	Active; Showed Higher Activity	–	Dose-dependent-effect	–	Active	–	–	9
N#Cc1ccccc1Cc1ccccc1	–	–	–	Dose-dependent-effect	–	Active	–	–	–
Cc1c(Cc2ccccc2C#N)c2ccccc2n1C(=O)OC(C)(C)C	–	–	–	Dose-dependent-effect	–	Active	–	–	–
N#Cc1ccccc1Cc1c[nH]c2cc(Br)ccc12	–	–	–	Dose-dependent-effect	21	Active	–	–	–
Nc1ccccc1Cc1c[nH]c2ccccc12	–	Active; Showed Higher Activity	–	Dose-dependent-effect	–	Active; Showed Higher Activity Than Positive Control Rsv	–	–	–

Second part, led by results:

inhibition [1]	inhibition [2]	MIC (Pseudomonas aeruginosa [7]) [µg/mL]	Structure (SMILES)	inhibition (Pseudomonas aeruginosa [3])	inhibition (INH) (Pseudomonas aeruginosa [4]) [%]	inhibition (Pseudomonas aeruginosa [5])	inhibition (Pseudomonas aeruginosa [6])	inhibition (INH) (Pseudomonas aeruginosa [5]) [%]	inhibition (INH) (Pseudomonas aeruginosa [8]) [%]
Active; Strong Inhibition Observed	–	–	CC(c1ccccc1C#N)c1c[nH]c2ccccc12 (configuration not stated)	Dose-dependent-effect	–	Active	–	–	–
Active	Active; Showed Higher Activity	–	Cc1ccc2c(Cc3ccccc3C#N)c[nH]c2c1	Dose-dependent-effect	7	Active; Showed Higher Activity Than Positive Control Rsv	–	–	–
Active	Active	–	Cc1ccc2[nH]cc(Cc3ccccc3C#N)c2c1	Dose-dependent-effect	50	Active	–	–	–
Active	Active; Showed Higher Activity	–	Cc1cccc2c(Cc3ccccc3C#N)c[nH]c12	Dose-dependent-effect	40	Active	–	–	–
Active; Strong Inhibition Observed	Active; Showed Higher Activity	–	N#Cc1ccccc1Cc1c[nH]c2ccc(Br)cc12	Dose-dependent-effect	39	–	–	64	–
Active; Strong Inhibition Observed	Active; Showed Higher Activity	–	Cc1cccc(Cc2c[nH]c3ccccc23)c1C#N	Dose-dependent-effect	27	Active	–	–	–
Active; Strong Inhibition Observed	–	–	COc1cccc2[nH]cc(Cc3ccccc3C#N)c12	Dose-dependent-effect	21	Active	–	–	–
Active; Strong Inhibition Observed	–	–	Cc1ccc(Cc2c[nH]c3ccccc23)c(C#N)c1	Dose-dependent-effect	1	–	–	60	–
Active	–	–	N#Cc1ccccc1Cc1c[nH]c2cc(Cl)ccc12	Dose-dependent-effect	26	Active	–	–	–
Active	Active; Showed Higher Activity	–	Cc1cccc2[nH]cc(Cc3ccccc3C#N)c12	Dose-dependent-effect	17	Active; Showed Higher Activity Than Positive Control Rsv	–	–	–
Active; Strong Inhibition Observed	–	–	Cc1ccc(C#N)c(Cc2c[nH]c3ccccc23)c1	Dose-dependent-effect	24	Active	–	–	–
Active; Strong Inhibition Observed	Active	–	Cc1[nH]c2ccccc2c1CCc1ccccc1C#N	Dose-dependent-effect	–	Active	–	–	–
Active; Strong Inhibition Observed	Active; Showed Higher Activity	24 (≈ 90 µM)	N#Cc1cccc(Cl)c1Cc1c[nH]c2ccccc12	Dose-dependent-effect	4	Active; Showed Higher Activity Than Positive Control Rsv	Active	–	–
Active; Strong Inhibition Observed	Active; Showed Higher Activity	96 (≈ 413 µM)	N#Cc1ccccc1Cc1c[nH]c2ccccc12	Dose-dependent-effect	38	Active; Showed Higher Activity Than Positive Control Rsv	Active	–	15
Active; Strong Inhibition Observed	Active; Showed Higher Activity	–	N#Cc1cccc(F)c1Cc1c[nH]c2ccccc12	Dose-dependent-effect	49	Active	–	–	–
Active	–	–	Cc1[nH]c2ccccc2c1Cc1ccccc1C#N	Dose-dependent-effect	13	Active	–	–	–
